Experiment: Toxicity liver stage against HepG2, at 10uM
Type: cell-based
Design: test concentration 10 uM, cell line HepG2-A16-CD81EGFP
Conditions: human, HepG2-A16-CD81EGFP cells; read-out: INHIBITION
How it was run: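 Uninfected HepG2-A16-CD81EGFP cells, 3 × 10^3 per well, 1536-well, plated on prespotted compound at 10 μM final, parasite-free screening media added to match infected plates; puromycin 10 μM positive, DMSO 0.5% negative; run in parallel with 48 h PbLuc assay at 37 °C, 5% CO2; viability by CellTiter-Glo luminescence, normalized to controls.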

| SMILES | cytotoxicity at 10 µM [%] |
| --- | --- |
| Cc1nc(C)c(CN2CCOC(Cc3ccccc3Cl)C2)nc1C (stereo not drawn) | 5.32 |
| NC(=O)c1cccc2nc([C@H]3CCN(Cc4ccccc4F)C3)[nH]c12 | 20.8 |
| O=C(CCn1ccc2ccc(Br)cc21)NCc1ccc(C(=O)O)cc1 | 13.4 |
| CC(C)CCn1[nH]c(CNc2ccc(F)cc2)nc1=O | 11.3 |
| CCCOc1ccc(C2SCC(=O)Nc3c2c(=O)[nH]n3C(C)C)cc1 (stereo not drawn) | 5.95 |
| Cc1c(CCC(=O)Nc2ccc(Br)cn2)cnn1C | -6.14 |
| O=c1c2cc3c(cc2nnn1Cc1ccccc1)OCCO3 | 7.38 |
| Cc1nn(C)cc1-c1cc(-c2cn(C)nc2C)n(CC(=O)NC2CC2)n1 | 4.46 |
| COCCNC(=O)C(C)n1cc(Br)cn1 (stereo not drawn) | -15 |
| CCN1CCCc2cc(CN3CCc4nc(C)[nH]c(=O)c4C3)ccc21 | 0.13 |
| CC(C)n1nccc1C(=O)N1CCC(c2nnsc2S(C)(=O)=O)CC1 | -0.88 |
| O=S1(=O)CCN(CCCc2ccc(Cl)cc2)CC1 | 1.91 |
| O=C1NCC(C(=O)NCc2ccccc2CN2CCOCC2)N1 (stereo not drawn) | 3.64 |
| COCCC(C)NCc1ccccc1-n1ccnc1 (stereo not drawn) | 1.91 |
| COCC(=O)N1CCN(c2ncnc3cccc(F)c23)CC1 | 6.37 |
| CCc1cc(NCCCNS(C)(=O)=O)nc(-c2ccncc2)n1 | 3.62 |
| Cn1cc(CCC(=O)NS(=O)(=O)N2CCCc3ccccc32)cn1 | 14.6 |
| CN(c1ccc(F)cc1)S(=O)(=O)c1cc2c(c(C(=O)O)c1)OCCO2 | -5.79 |
| O=C(NCCCN1CCN(c2ncccn2)CC1)Nc1ccccn1 | -7.48 |
| Cc1ccccc1CN1CCCN(CCN2CCOC2=O)CC1 | -7.53 |
| c1cc(CCN2CCC(NCc3ccsc3)CC2)ccn1 | -11 |

| SMILES | cytotoxicity at 10 µM [%] |
| --- | --- |
| COc1cccc2c1OCC(NC(=O)NCCC(N)=O)C2 (stereo not drawn) | -1.38 |
| COc1ccc(-c2cnc(CN3CCCC3CO)o2)cc1 (stereo not drawn) | 9.38 |
| Cn1cc(NC(=O)c2cccc(C(F)(F)F)c2)c(=O)n(C)c1=O | 0.49 |
| CC1COCCN1Cc1nc(C(C)(C)C)no1 (stereo not drawn) | 4.87 |
| CN(Cc1cnn(C)c1)C(=O)c1cc2ccccc2c(=O)[nH]1 | -5.64 |
| O=C(Nc1c(F)cccc1Oc1ccccc1)C1CCS(=O)(=O)C1 (stereo not drawn) | 1.91 |
| NC(=O)CN1CCC(Nc2ccnc3ccc(Cl)cc23)CC1 | 31.8 |
| Cc1ccc(C2CSCCN2CC(=O)N2CCOCC2)cc1 (stereo not drawn) | 9.04 |
| CC(C)(C)C(=O)NCC(=O)NCCc1nc(C(F)(F)F)cs1 | 6.16 |
| O=C(NCc1cc[nH]n1)NCC(c1ccco1)N1CCCC1 (stereo not drawn) | 13.6 |
| Cc1ccc(CNC2CCN(CCc3ccncc3)CC2)cc1C | -8.92 |
| COCc1noc(C2(c3ccc(F)cc3)CCOCC2)n1 | -25.3 |
| CCc1nc(COc2ccc(OCc3cnn(C)c3)cc2)no1 | -14.9 |
| Cc1ccc(C(=O)N2CCSCC2)cc1NC(=O)Cn1cncn1 | -11.1 |
| Cc1cnn(CC(C)NCc2nc(-c3cccnc3)no2)c1 (stereo not drawn) | -8.86 |
| COCCCNc1nccc(-c2c[nH][nH]c2=O)n1 | 7.46 |
| CCOCCC(=O)N1CCCN(c2ccccc2C)CC1 | -7.68 |
| Cc1cc(C(=O)N2CC(O)CO2)c2ccc(C)c(C)c2n1 (stereo not drawn) | 11.3 |
| COCCN(C)[C@@H]1c2ccccc2C2(CCNCC2)[C@H]1O | -4.61 |
| N#Cc1cccc(NC2CC(=O)N(CCCc3ccccc3)C2)n1 (stereo not drawn) | 5.82 |
| O=C(Nc1ccccc1CCc1ccccn1)NC1CCOCC1 | 6.1 |

| SMILES | cytotoxicity at 10 µM [%] |
| --- | --- |
| CN1CCCN(C(=O)c2cccc(S(=O)(=O)NCC3(C)COC3)c2)CC1 | -6.63 |
| CCN(Cc1cc(Cl)ccc1OC)Cc1nccn1C | 1.87 |
| Nc1cc(-c2cc(C(=O)O)ccc2Cl)c2cc[nH]c2n1 | 1.94 |
| CN(CCCN1CCOCC1)[C@@H]1c2ccccc2C2(CCNCC2)[C@H]1O | -3.12 |
| O=C(NCCc1nc(-c2ccccn2)no1)c1ccc(C2CCCO2)s1 (stereo not drawn) | 5.65 |
| COc1ccc(F)c(-c2cc(C(=O)NC3CC3)ccn2)c1 | -1.36 |
| CCNc1ncc(CN2CCOC(Cc3cccc(OC)c3)C2)cn1 (stereo not drawn) | 0.583 |
| CCCOc1ccccc1NCC(=O)Nc1ccc(CC)cc1 | 6.37 |
| CC(=O)N1CCCN(C(C(=O)O)c2ccccc2OC(F)(F)F)CC1 (stereo not drawn) | 15.5 |
| c1ccc(CCCn2ccnc2-c2cn(C3CCNCC3)nn2)nc1 | -1.86 |
| COc1ccc(NC(=O)N2CCC3(CC2)NC(=O)CC3C(=O)O)c(C)c1 (stereo not drawn) | -7.34 |
| Fc1cnc(N2CCN(Cc3ccc(-c4cc[nH]n4)o3)CC2)nc1 | -6 |
| CC(C)N1CCC[C@H]1C(=O)NCC1CCN(c2cnn(C)c(=O)c2)CC1 | 4.75 |
| CCc1nnc(CN(CC)C(=O)C2CCC(=O)N(C3CCCC3)C2)o1 (stereo not drawn) | 2.01 |
| COCCN(C)CCN1CC2(CCN(C3CCOCC3)CC2)OC1=O | 4.5 |
| COc1cccc(-n2cc(CN(C)Cc3ccnc(C(C)C)n3)cn2)c1 | -1.29 |
| CC(=O)N1CCN(C[C@H]2CC[C@@H](Cc3ccc4c(c3)OCO4)O2)CC1 | -7.9 |
| Cc1[nH]ccc1C(=O)N1CCC(c2nnc(Cn3cccn3)n2C)CC1 | -11.5 |
| CC(C)CCc1noc(CN2CCCN(C(=O)c3ccco3)CC2)n1 | -7.06 |
| O=C(NC1CCCC1)N1CCCC(c2nccn2Cc2ccncc2)C1 (stereo not drawn) | -18.3 |
| Cn1cc(C(=O)N2CCC(Cc3nccs3)CC2)cn1 | 7.63 |

| SMILES | cytotoxicity at 10 µM [%] |
| --- | --- |
| COCCc1noc(CN2CCOC(CN(C)C)C2)n1 (stereo not drawn) | -1.04 |
| Cc1ccc(C(=O)NC(CN2CCCC2=O)c2ccccc2)cn1 (stereo not drawn) | -4.6 |
| CCc1nc(CN2CCCC(NCc3cnc(C)s3)C2)no1 (stereo not drawn) | -9.26 |
| Cc1ccc(O)c(CNC2CCCN(Cc3noc(C4CC4)n3)C2)n1 (stereo not drawn) | -5.59 |
| CC(NC(=O)NCCCc1n[nH]c(N)c1C#N)c1ccccc1F (stereo not drawn) | -3.6 |
| O=C1CC(N(C(=O)c2ccc(F)c(F)c2)C2CC2)C(=O)N1 (stereo not drawn) | 2.1 |
| Cc1cnc(CN(C)C2CCN(Cc3nc4ccccc4s3)C2)o1 (stereo not drawn) | -7.97 |
| Cc1nc(C2CCCN2Cc2cc(=O)n(C)c(=O)n2C)no1 (stereo not drawn) | -0.222 |
| COCCn1cc(NC(=O)NC(C)Cc2c(F)cccc2F)cn1 (stereo not drawn) | -4.5 |
| c1ccc(Cc2noc(CN(Cc3cccs3)CC3CCCO3)n2)cc1 (stereo not drawn) | -5.77 |
| Cc1nccc(-c2cccc(NCC(=O)N3CCc4sccc4C3)c2)n1 | 1.06 |
| Cc1cnn(CC2CN(CC(=O)NCCc3cccs3)CCO2)c1 (stereo not drawn) | 1.88 |
| Cc1cn2c(n1)CCC(NC(=O)c1c[nH]c(C)n1)C2 (stereo not drawn) | -0.361 |
| Cc1ccc(NC(=O)N2CCN(Cc3noc(C4CC4)n3)CC2)cc1 | 4.88 |
| COCc1cccc(C(=O)N2CCCCC2c2nccs2)c1 (stereo not drawn) | -2.06 |
| Cc1ccc(OCCC(=O)N2CCN(c3cnccn3)CC2)cc1C | -12.2 |
| CN(C)c1ncc(-c2ccc(F)cc2)c(C2CNCCO2)n1 (stereo not drawn) | -5.68 |
| COCCN1CCC2(CC1)CN(C(=O)Cc1cccnc1)CCO2 | -9.43 |
| CC(C)n1cnc2c1C(C(=O)NCCC#N)N(Cc1ccccc1)CC2 (stereo not drawn) | -7.2 |
| Cn1cccc1C(=O)N1C[C@H]2CN(Cc3cccs3)C[C@H]2C1 | 2.02 |

Source: ChEMBL document CHEMBL4513216, “Probing the Open Global Health Chemical Diversity Library for Multistage-Active Starting Points for Next-Generation Antimalarials” (ACS Infect Dis, 2020)
